Test system: MS2 coat protein
Assay: apparent Kd, MS2 coat protein; higher = weaker binding; RNA-MaP array; FMN 200 µM where present
Method in brief: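 In 100 mM Tris-HCl pH 7.5, 80 mM KCl, 4 mM MgCl2, BSA, DTT, yeast tRNA and Tween-20, SNAP-549-labelled MS2 coat protein was titrated from 0.7 or 1.5 nM, doubling to 3 µM, over designs transcribed by stalled E. coli RNA polymerase on Illumina sequencing-chip clusters. This was done first without ligand, then with ligand held constant. After green signal was normalised to red-channel RNA signal and control-cluster median Fmax, the apparent Kd was taken as the median of filtered per-cluster binding-curve fits.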

[1] = designed as: OFF switch for flavin mononucleotide, no ligand
[2] = ligand present: flavin mononucleotide, designed as: OFF switch for flavin mononucleotide
[3] = designed as: ON switch for flavin mononucleotide, no ligand
[4] = ligand present: flavin mononucleotide, designed as: ON switch for flavin mononucleotide

Sequence	apparent Kd [1]	apparent Kd [2]	apparent Kd [3]	apparent Kd [4]
AGCGAGGCAGGAUAUACAUGAGGAUCACCCAUGUGCUUGCAUGGCGUGGAAUGUCGAGGUAGAAGGGCCAUGCC	21.3 nM	26.1 nM		
GUAGCAUACCGAGGAUAUUCAGGGCGUGAAUAAACAUGAGGAUCACCCAUGUGGCGAAAGCCUAGGGAGAAGGCGGAAUGCUAC			25.9 nM	19.1 nM
GGCUACGUUUCGUAGCAGUGUCAUCGAGAAGGCCCUGACAUGAGGAUCACCCAUGUUGUUACAUGGGAGGAUAUCGAUGAUACA			12.5 nM	4.96 nM
AGACGGAGCUGAGGAUAUAUACAUGAGGAUCACCCAUGUAAGCUCCAGGAAACUGGAGCAAAUGUAUAGAAGGCAGCUCCGUCA	28 nM	45.9 nM		
GCUGCAAAGUAAGGAUAUGCCUAGGAAACCUAGGCAGAAGGUACAUGAGGAUCACCCAUGUUAACCCAAAGGGAAUAAAGCAGC	15.8 nM	25.3 nM		
UGGUACAUGGGAGGAUAUCAUGUGAGAACAUGAGGAUCACCCAUGUCGAUGGAGACAUCGGAGAUUGAGAAGGCCCAUGUACCU			1210 nM	63.8 nM
ACGUUUUUUGAGGAUAUGCGAUAUUUUUUUAUCGUAGAAGGCGAUACAUGAGGAUCACCCAUGUUUAUGGGCAU	197 nM	204 nM		
CGAAACUACGAGAAGGACAUGUGGUCCUUCAGUUACAUGAGGAUCACCCAUGUAGGAUAUCGUAGUUUCAGGAUCGUGAGAUCG	45 nM	19.4 nM		
UUGGACGUCGUAGGAUAUGUAGGAUAUUCCUACAUGAGGAUCACCCAUGUUGACAUGGAAGACGGACAGAAGGACGAUGUCCAU			490 nM	12.8 nM
UGCCGUUUAGGAUAUACAUGAGGAUCACCCAUGUGACACACAUAUUUUACAAAACCAUGUAGAAGGAAACGGCA	104 nM	512 nM		
UUUUAACUACAAUUACAUGAGGAUCACCCAUGUUUUGGGAUGCAGGAUAUGUGGUAUAUUAAUUAACAGAAGGGCAAUAAUUAA			57.6 nM	46.4 nM
UUUUUGUCAGGAUAUCGUUAAUUUAAUUGUUUGUAUUAGUUCGAGAAGGGACAUGAGGAUCACCCAUGUAUUUU	41.1 nM	103 nM		
GAGUGACAUGAGGAUCACCCAUGUGAGGAUAUCGGACGGACCUAGUUAACAUCCGCCGCGAGAAGGCACAUCGG	156 nM	27 nM		
GCACGGUAAGUGAGGAUAUACCUCUGGAUACAGAGGUAGAAGGCACAUGAGGAUCACCCAUGUCUAAGCCGUGC	17.1 nM	24.1 nM		
UCAACCAGCGCCGGUUGAACAUGAGGAUCACCCAUGUACUCCAGAAGGCCGCCCAAGAACGGAGUGGAGGAUAUGGAAGUUCUC			75.7 nM	39.9 nM
GAGAAGAAGUUAGGAUAUUGGAUAGGGACGGACUAAGAAGGAGCACAUACAUGAGGAUCACCCAUGUUAGAAGAAGAUCCUCCA	32.3 nM	25.5 nM		
UUAAUUUGGUGAUAUUAUGACAUUAGAAGGCUGUACAUGUUGAUACAUGAGGAUCACCCAUGUAUAGAGGAUAUAGACAAUUUU	48 nM	105 nM		
UUUGUUUUGCAAGGAUAUGUUUAAUUUUAGUUUCCUUACACAUGAGGAUCACCCAUGUUAUACUUACAGAAGGUGCGUAAUUUU	126 nM	94 nM		
AUGUAGUAAGGAUAUAGAAAGAAGGAGUAAGAUAGAGAGUUCUAGAAGGUACAUGAGGAUCACCCAUGUUGGAG	29 nM	26.4 nM		
GGUGGCGUGAUAACGCUAGCUAUAACAUGAGGAUCACCCAUGUAGGAUAUCCCGCCGUGAGGGCGGGAGAAGGACAACCGAUGG	28.5 nM	30.8 nM		
GCAGGUUUACGAGGAUAUGGGUGGUACGGACAUGAGGAUCACCCAUGUCUCCCAGAAGGCGUAGCCCAACAAAGAGAACAGGAG			160 nM	22.5 nM

Sequence	apparent Kd [1]	apparent Kd [2]	apparent Kd [3]	apparent Kd [4]
AGUAACAGAGGAUAUACUAUUUUAUGUGUUUAUUAUUUUGAACAUGAGGAUCACCCAUGUAGAAGGCUGAAUAA	27 nM	30.1 nM		
GGGUACAUCGGAGGAUAUCAUGUAAAUACAUGAGGAUCACCCAUGUCGAUGGAGACAUCGGAGAUUGAGAAGGCCGAUGUACCA			154 nM	10.1 nM
GGGUACAUCGGAGGAUAUCAUGUAAAGACAUGAGGAUCACCCAUGUCGAUGGAGACAUCGGAGAUUGAGAAGGCCGAUGUACCG			26.4 nM	6.19 nM
CCUAAACAUGAGGAUCACCCAUGUCAGGAUAUGGACCGUCUGGUGAAAUUCAGCUGGACCAGAAGGGACGUGGA	32.2 nM	45.5 nM		
CCGGCUUAGUAGGAUAUCAGAGUCGAAAGACUCUGAGAAGGACUAACAUGAGGAUCACCCAUGUGUCCUACCGG	15.9 nM	36 nM		
GCAGGUUAAGUCAGGAUAUACCUAUGGAUACAUAGGUAGAAGGGACAUGAGGAUCACCCAUGUGACUCACCUGC	27.9 nM	57.6 nM		
AAAACUCGAGGAUAUGCAAAAUGAUUGCGAAAGCAAUCAAAACAUGAGGAUCACCCAUGUAGAAGGCGAGAAAA	23.7 nM	15.4 nM		
AAUGAUUCAGGAUAUACAUGAGGAUCACCCAUGUUGGUGUCCCUCCCAAAGUUGCAGUGUAGAAGGGAGUCCCG	131 nM	137 nM		
CCCAAACUUGGGCUUGGCGGUGCAUAGGAUAUCCUUGAACAUGAGGAUCACCCAUGUACAACUGUGGAGAAGGGUGCAGGGCCU			132 nM	17.3 nM
GCUCGAUGCGCUGAGCACAUGAGGAUCACCCAUGUAAAAUAUCAGGAUAUUUACGUGCUUUAUGUAGAGAAGGGAUUAUCGAGC			101 nM	41.4 nM
UAAUUAAGUGUGAGGAUAUGCUGGUCCUUGGAUCAGCAGAAGGCACAUGAGGAUCACCCAUGUAAUUUAUUUAU	85.1 nM	328 nM		
CUCAUGUAAGGAUAUCUACGCGCUAAGGUGCGUCUAUCACAAGAGAAGGUACAUGAGGAUCACCCAUGUAAAGA	103 nM	127 nM		
ACUGAAGUCACAGGAUAUCAUAUGCCGGCACAUUGAGAAGGGUGACUGGGCUACAUGAGGAUCACCCAUGUGCCGUCGUAACAA			29.8 nM	36.9 nM
AGCUGUGGCCGAGGAUAUCUGUUUCAUAAAACCGAAAUAUAAUCGGACAUGAGGAUCACCCAUGUAGAGAAGGCGGUCUCAGCA	16.6 nM	14.9 nM		
ACAAUGUGGUAAGGAUAUCCAAUGGCAUCCCUAGGAGAAGGUAUCACAUGAGGAUCACCCAUGUGAAGGAUGGGUUAUCGCAAA	223 nM	121 nM		
ACAAAACAUGUAGGAUAUCGAUUGCGUCGCGAUCGAGAAGGACAAGAGGGUCACCCUUGUACAUGAGGAUCACCCAUGUCAUGU	202 nM	149 nM		
GCCCGGGCAGGAUAUGCAGGCCCGGGAAACCGGGCCAUGGGACAUGAGGAUCACCCAUGUAGAAGGGCCCGGGC	17.1 nM	17.3 nM		
CCACGACCGGAGAAGGCAGUUUGUGGGCCUGUUCCUGUCGGAUACAUGAGGAUCACCCAUGUACCUGAGGAUAUCUGGUCGUAG	4.99 nM	5.57 nM		
AAAAUCUAUUGAGGAUAUUCAUACACUACAUACGGAGAAGGCAAACAAUCAUGAGGACAUGAGGAUCACCCAUGUUGUGACCAU			23.4 nM	20 nM
UGGUACUAGGGAGGAUAUGGGAAGAUACAUGAGGAUCACCCAUGUUUAAGAAUCCCGAGAGGCAACUAGAAGGCCCUAGUACCU			8.08 nM	6.96 nM
CUAUUUAGUGCCUCAUGUACAUGAGGAUCACCCAUGUUAACUUAGGAUAUAUUUAUAUUGAUAGAGUAGAAGGAAGUACUAUUU	22 nM	18.8 nM		

From the EternaBench riboswitch data
